The values below come from ChEMBL document CHEMBL4177583, “1-Hydroxypyrido[2,3-d]pyrimidin-2(1H)-ones as novel selective HIV integrase inhibitors obtained via privileged substructure-based compound libraries” (Bioorg Med Chem, 2017).

Data set [1] deals with Human immunodeficiency virus 1. The data set can be described thus: Antiviral activity against HIV1 3B infected in human MT4 cells assessed as inhibition of viral-induced cytopathic effect by MTT assay. Format: functional, organism-based. Summed up:
(§1)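 MT-4 cells resuspended at 6×10^5 cells/mL and infected with HIV-1 IIIB or HIV-2 ROD at 100-300 CCID50. Compounds tested as serial five-fold dilutions in triplicate wells. Viability read by MTT reduction at 540 and 690 nm after 5 days. Median OD of two or three wells used. EC50 is the concentration giving 50% protection from viral cytopathicity.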
Background: Protection from cytopathic effect is a common read-out in antiviral testing.

Data set [2] concerns Human immunodeficiency virus 2. In words: Antiviral activity against HIV2 ROD […] infected in human MT4 cells assessed as inhibition of viral-induced cytopathic effect by MTT assay. The data set is classed as functional, organism-based, ISOLATE ROD. Summed up:
as §1

Data set [3] is described as follows: (§2) Cytotoxic activity against mock-infected human MT4 cellls assessed as reduction in cell viability by MTT assay. Format: cell-based. To be noted: mock-infected MT4 cells. The method in brief: (§3)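 Mock-infected MT-4 cells (6×10^5 cells/mL) run in parallel with infected wells. Compounds tested as serial five-fold dilutions in triplicate. Viability read by MTT at 540/690 nm after 5 days, using the median OD of two or three wells. CC50 is the concentration reducing mock-infected cell viability by 50%. '>' marks the highest concentration tested that was non-cytotoxic.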

Data set [4] can be described thus: Selectivity index, ratio of CC50 for cytotoxic activity against mock-infected human MT4 cells to EC50 for antiviral activity against HIV1 3B infected in human MT4 cells. The data set is classed as toxicity, cell-based. The note with it: mock-infected (CC50) and HIV1 3B infected (EC50). Summed up: (§4)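 SI calculated as CC50 (mock-infected MT-4, MTT, 5 days) divided by EC50 against HIV-1 IIIB or HIV-2 ROD in MT-4 cells measured in the same MTT cytoprotection assay.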

The nature of data set [5]: Selectivity index, ratio of CC50 for cytotoxic activity against mock-infected human MT4 cells to EC50 for antiviral activity against HIV2 ROD […] infected in human MT4 cells. Format: toxicity, cell-based. To be noted: mock-infected (CC50) and HIV2 ROD infected (EC50). The method in brief:
as §4

The next data set deals with MT4. The data set is described as §2. To be noted: mt4. The data set is classed as cell-based. Summed up: as §3
Data set [6] concerns the target Human immunodeficiency virus type 1 reverse transcriptase (Human immunodeficiency virus 1) (UniProt Q72547). The data set can be described thus: Inhibition of RNase H inhibition activity of HIV-1 BH10 reverse transcriptase expressed in Escherichia coli at 100 uM pre-incubated for 5 mins before [32P]-labeled template primer 31Trna/21P addition by polyacrylamide gel electrophoresis method. Summed up:
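Recombinant WT HIV-1 BH10 RT (20-40 nM) preincubated with compound for 5 min at 37°C. Buffer: 50 mM Tris-HCl pH 8.0, 50 mM NaCl, 5 mM MgCl2, 5% DMSO. Reactions started with 25 nM 5'-[32P]-labeled 31Trna/21P template-primer. Sampled from 0 to 4 min at 37°C, quenched with EDTA/formamide, and resolved by denaturing PAGE.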

Setting [7] is: Human immunodeficiency virus 1, 3B, MT4.
The mark [8] stands for this setting: Human immunodeficiency virus 2, ISOLATE ROD, MT4.

Each structure is given as a SMILES string. Activity calls are given as the source filed them. No cut-off for these calls is given here.

As for `O=c1nc(Nc2cccc(-c3cn(Cc4ccc(F)cc4)nn3)c2)c2cccnc2n1O`, the concentration giving a half-maximal response (EC50) – broadly, the concentration at which the effect is half-maximal – in data set [1] (setting [7]) came out at 0.92 µM; in data set [2] (setting [8]), 2.82 µM. The cytotoxic concentration (CC50) (usually the concentration giving 50% cytotoxicity) in data set [3] was above 291 µM. In addition, the figures for the selectivity ratio in data set [4] and in data set [5] were above 318 and above 103, respectively.

As to `O=c1c2cc(Br)ccc2n(Cc2cn(Cc3ccccc3)nn2)c(=O)n1O`, the EC50 in data set [1] (setting [7]) and in data set [2] (setting [8]) was above 23.7 µM in each case. For the same molecule, in data set [3], the cytotoxic concentration (CC50) is 23.7 µM. In addition, the selectivity ratio in data set [4] and in data set [5] was below 1 each time.

For `O=c1c2cc(Br)ccc2n(Cc2cn(Cc3ccc(Cl)cc3)nn2)c(=O)n1O`, the 50% effective concentration (EC50) in data set [1] (setting [7]) and in data set [2] (setting [8]) was above 24.1 µM throughout. Besides, the cytotoxic concentration (CC50) in data set [3] was 24.1 µM. The selectivity ratio in data set [4] and in data set [5] was below 1 each time.

`O=C(Cn1cc(-c2cccc(Nc3nc(=O)n(O)c4ncccc34)c2)nn1)Nc1ccc(C(F)(F)F)cc1`: the EC50 in data set [1] (setting [7]) and in data set [2] (setting [8]) was above 239 µM in each case. For the same molecule, in data set [3], the CC50 was above 239 µM. Moreover, the selectivity ratio in data set [4] and in data set [5] was 1 in each case.

For the molecule `Cc1cccc(Cn2cc(Cn3c(=O)n(O)c(=O)c4cc(Br)ccc43)nn2)c1`, the concentration giving a half-maximal response (EC50) in data set [1] (setting [7]) and in data set [2] (setting [8]) was above 24 µM throughout. For the same molecule, in data set [3], the 50% cytotoxic concentration (CC50) amounted to 24 µM. The selectivity ratio in data set [4] and in data set [5] was below 1 in each case.

Take `Cc1ccccc1Cn1cc(Cn2c(=O)n(O)c(=O)c3cc(Br)ccc32)nn1`: the EC50 in data set [1] (setting [7]) and in data set [2] (setting [8]) was above 17.8 µM in each case. Moreover, the CC50 in data set [3] is 17.8 µM. The selectivity ratio in data set [4] and in data set [5] was below 1 in each case.

Turning to `O=C(Cn1cc(-c2cccc(Nc3nc(=O)n(O)c4ncccc34)c2)nn1)Nc1ccccc1`, the values for the EC50 in data set [1] (setting [7]) and in data set [2] (setting [8]) were 26.8 µM and above 275 µM, respectively. Moreover, in data set [3], the CC50 is above 275 µM. Further, the results for the selectivity ratio in data set [4] and in data set [5] were above 10 and 1, respectively.

As to `O=c1c2cc(Br)ccc2n(Cc2cn(Cc3ccc(F)c(F)c3)nn2)c(=O)n1O`, the concentration giving a half-maximal response (EC50) in data set [1] (setting [7]) and in data set [2] (setting [8]) was above 24.7 µM throughout. Further, the 50% cytotoxic concentration (CC50) in data set [3] came to 24.7 µM. For the same molecule, the selectivity ratio in data set [4] and in data set [5] was below 1 in each case.

For the molecule `Cc1nnc(C(=O)NC(C)(C)c2nc(C(=O)NCc3ccc(F)cc3)c(O)c(=O)n2C)o1` [RALTEGRAVIR POTASSIUM], the half-maximal effective concentration (EC50) stood at 0.0077 µM in data set [1] and 0.016 µM in data set [2]. Moreover, the CC50 in the data set with MT4 was above 51.8 µM.

Take `O=c1nc(Nc2cccc(-c3cn(-c4cccc5ccccc45)nn3)c2)c2cccnc2n1O`: the concentration for a half-maximal effect (EC50) in data set [1] (setting [7]) came out at 27.1 µM; in data set [2] (setting [8]) it was 69.4 µM. Also, the CC50 in data set [3] is above 279 µM. The selectivity ratio in data set [4] was above 10; in data set [5] it was above 4.

In the case of `O=c1c2cc(Br)ccc2n(Cc2cn(Cc3ccccc3Cl)nn2)c(=O)n1O`, the EC50 in data set [1] (setting [7]) and in data set [2] (setting [8]) was above 22.3 µM each time. In addition, the cytotoxic concentration (CC50) in data set [3] came to 22.3 µM. Besides, the selectivity ratio in data set [4] and in data set [5] was below 1 in each case.

With `O=c1nc(Nc2ccccc2-c2cn(Cc3ccc(F)cc3)nn2)c2cccnc2n1O`, the EC50 in data set [1] (setting [7]) and in data set [2] (setting [8]) was above 2.7 µM in each case. For the same molecule, the 50% cytotoxic concentration (CC50) in data set [3] amounted to 2.7 µM. In addition, the selectivity ratio in data set [4] and in data set [5] was below 1 in each case.

For the molecule `O=c1nc(Nc2cccc(-c3cn(CCc4ccccc4)nn3)c2)c2cccnc2n1O`, the 50% effective concentration (EC50) in data set [1] (setting [7]) was found to be 9.5 µM; in data set [2] (setting [8]), 14.6 µM. Also, the cytotoxic concentration (CC50) in data set [3] was above 294 µM. Moreover, the figures for the selectivity ratio in data set [4] and in data set [5] were above 31 and above 20, respectively.

Consider `O=c1c2cc(Br)ccc2n(Cc2cn(Cc3ccc(Br)cc3)nn2)c(=O)n1O`, for which the EC50 in data set [1] (setting [7]) and in data set [2] (setting [8]) was above 21.8 µM each time. Also, in data set [3], the CC50 was 21.8 µM. Also, the selectivity ratio in data set [4] and in data set [5] was below 1 each time.

Regarding `COc1cc2c(cc1Cc1cccc(Cl)c1F)c(=O)c(C(=O)O)cn2[C@H](CO)C(C)C`, the EC50 came out at 0.0023 µM in data set [1] (setting [7]) and 0.0038 µM in data set [2] (setting [8]). Further, the CC50 in data set [3] was 6.3 µM.

As to `O=c1nc(Nc2cccc(-c3cn(CCCc4ccccc4)nn3)c2)c2cccnc2n1O`, the values for the concentration giving a half-maximal response (EC50) in data set [1] (setting [7]) and in data set [2] (setting [8]) were 26.1 µM and above 239 µM, respectively. Also, in data set [3], the CC50 was 239 µM. The selectivity ratio in data set [4] is 9; in data set [5], below 1.

Regarding `Cc1nnc(C(=O)NC(C)(C)c2nc(C(=O)NCc3ccc(F)cc3)c(O)c(=O)n2C)o1`, the values for the EC50 in data set [1] (setting [7]) and in data set [2] (setting [8]) were 0.0078 µM and 0.011 µM, respectively. The CC50 in data set [3] is above 55.8 µM.

`Cc1ccc(Cn2cc(-c3ccccc3Nc3nc(=O)n(O)c4ncccc34)nn2)cc1`: the concentration for a half-maximal effect (EC50) in data set [1] (setting [7]) and in data set [2] (setting [8]) was above 1.1 µM in each case. Further, the CC50 in data set [3] is 1.1 µM. For the same molecule, the selectivity ratio in data set [4] and in data set [5] was below 1 each time.

With `O=c1c2cc(Br)ccc2n(Cc2cn(Cc3ccc([N+](=O)[O-])cc3)nn2)c(=O)n1O`, the EC50 in data set [1] (setting [7]) and in data set [2] (setting [8]) was above 22.4 µM in each case. Also, in data set [3], the CC50 came out at 22.4 µM. Besides, the selectivity ratio in data set [4] and in data set [5] was below 1 each time.

With `O=C(Cn1cc(-c2cccc(Nc3nc(=O)n(O)c4ncccc34)c2)nn1)Nc1ccc(F)cc1`, the concentration giving a half-maximal response (EC50) in data set [1] (setting [7]) is 232 µM; in data set [2] (setting [8]), above 265 µM. Moreover, the CC50 in data set [3] was above 265 µM. The selectivity ratio in data set [4] is above 1; in data set [5], 1.

As to `O=c1c2cc(Br)ccc2n(Cc2cn(Cc3cccc(F)c3)nn2)c(=O)n1O`, the EC50 in data set [1] (setting [7]) and in data set [2] (setting [8]) was above 24.9 µM each time. For the same molecule, the CC50 in data set [3] stood at 24.9 µM. For the same molecule, the selectivity ratio in data set [4] and in data set [5] was below 1 each time.

In the case of `O=c1c2cc(Br)ccc2n(Cc2cn(Cc3ccc(F)cc3)nn2)c(=O)n1O`, the 50% effective concentration (EC50) in data set [1] (setting [7]) and in data set [2] (setting [8]) was above 25.1 µM throughout. Moreover, the CC50 in data set [3] was determined as 25.1 µM. Further, the selectivity ratio in data set [4] and in data set [5] was below 1 each time. Further, the inhibition entry in data set [6] was “Active”.

For `O=C(Cn1cc(-c2cccc(Nc3nc(=O)n(O)c4ncccc34)c2)nn1)c1ccc(F)cc1`, the concentration giving a half-maximal response (EC50) is 3 µM in data set [1] (setting [7]) and above 273 µM in data set [2] (setting [8]). Also, the half-maximal cytotoxic concentration (CC50) in data set [3] is above 273 µM. Moreover, the results for the selectivity ratio in data set [4] and in data set [5] were above 91 and 1, respectively.
